# Screens as filed in PubChem.
# TAAR1 ag: human TAAR1 agonists, primary screen, Fluo-8 calcium fluorescence, CHO RD-HGA16 cells; Trace amine-associated receptor 1 (Homo sapiens), Q96RJ0; vehicle wells 0%, saturating PEA agonist 100%; activation, % at 3 µM; 360,000 compounds, 0.99% hits; AID 624467, 2012;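 active = activation above the mean activation of all test compounds in the run plus 3 SD, cut at about 38% in these data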
# Target sequence (Q96RJ0 whole entry, looked up): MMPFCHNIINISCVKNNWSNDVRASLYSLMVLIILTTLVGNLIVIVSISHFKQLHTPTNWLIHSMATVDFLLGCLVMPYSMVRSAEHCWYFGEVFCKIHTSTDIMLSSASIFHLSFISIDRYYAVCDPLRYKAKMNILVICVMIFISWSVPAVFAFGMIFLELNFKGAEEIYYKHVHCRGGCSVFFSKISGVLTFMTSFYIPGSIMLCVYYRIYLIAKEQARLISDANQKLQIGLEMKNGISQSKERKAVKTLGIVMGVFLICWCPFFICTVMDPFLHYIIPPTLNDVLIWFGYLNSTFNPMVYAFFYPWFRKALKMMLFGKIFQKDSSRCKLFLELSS
#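 Test system: RD-HGA16 (CHO) cells co-expressing Gα16 and hTAAR1; dosing: one-point dosing at 3 µM (nominal); timing: 17-24 h seeding, 75 min 37 °C dye, 30 min RT; signal: kinetic Fluo-8 calcium fluorescence; read-out basis: % activation relative to PEA EC100 response; controls: DMSO and PEA EC100; replicates: n 1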
# TAAR1 antagonist: human TAAR1 antagonists, primary screen, Fluo-8 calcium fluorescence, CHO RD-HGA16 cells; Trace amine-associated receptor 1 (Homo sapiens), Q96RJ0; antagonist; inhibition, % at 3 µM; 360,000 compounds, 1.5% hits; AID 624466, 2012;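 active = inhibition above a per-plate cutoff, the mean inhibition of test compounds on that plate plus 3 SD, cut at about 49% in these data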
#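 System: CHO RD-HGA16 cells bearing hTAAR1. Reagent: EC80 β-phenethylamine stimulus. Schedule: seeding 17-24 h prior, 75-min 37 °C, 30-min RT dye loading. Signal: Fluo-8 intracellular calcium dye fluorescence, real-time kinetic reads. Read-out: % inhibition from peak post-agonist over basal fluorescence ratio. Benchmarks: vehicle wells and EC80 agonist wells. Replicates: n of 1.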
# OXTR ag: human OXTR agonists, primary screen, fluorescence, CHO-OTR cells, Fluo-8 calcium; Oxytocin receptor (Homo sapiens), P30559; Fluo-8 calcium fluorescence; normalized: DMSO 0%, oxytocin 100%; activation, % at 3 µM; 320,000 compounds, 0.32% hits; AID 2435, 2010;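 active = activation above the mean of all tested compounds plus 3 SD, cutoff set per screening run, cut at about 20% in these data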;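 also: peak over basal fluorescence ratio from a 100 s FLIPR kinetic read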
# Target sequence (P30559 whole entry, looked up): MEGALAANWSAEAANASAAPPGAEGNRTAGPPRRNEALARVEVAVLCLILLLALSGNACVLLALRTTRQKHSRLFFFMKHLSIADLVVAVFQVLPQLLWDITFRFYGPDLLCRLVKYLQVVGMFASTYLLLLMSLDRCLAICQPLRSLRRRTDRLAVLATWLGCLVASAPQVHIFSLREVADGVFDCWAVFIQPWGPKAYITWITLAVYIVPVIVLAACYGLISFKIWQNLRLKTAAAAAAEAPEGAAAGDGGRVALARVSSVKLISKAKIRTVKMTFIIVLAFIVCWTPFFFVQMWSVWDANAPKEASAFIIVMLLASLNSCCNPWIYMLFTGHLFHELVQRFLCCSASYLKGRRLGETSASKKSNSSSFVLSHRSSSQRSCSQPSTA
# OXTR potentiate: human OXTR potentiators, primary screen, fluorescence, CHO-OTR cells, Fluo-8 calcium. Fluo-8 calcium fluorescence, potentiator mode; 0% = oxytocin EC15, 100% = EC100. 320,000 compounds, 0.061% hits. activation, % at 3 µM;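 active = activation above that plate's cutoff, the mean activation of tested compounds plus 3 SD, cut at about 6.6% in these data, passing the limit was not always enough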
#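 System: human OTR in CHO cells / Also added: sub-maximal oxytocin, roughly EC15 / Control set: EC15 oxytocin low, 75 nM oxytocin high / Schedule: 6 min compound pre-incubation at room temperature, 100 s kinetic read / Compound: single-point 3.0 µM / Replication: singlicate / Technique: Fluo-8 calcium dye fluorescence / Read-out basis: % activation of max/min ratio relative to oxytocin controls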
# V1aR counter: agonists of human V1a receptor, primary screen, counter-screen for OXTR agonist project, fluorescence, CHO-V1R cells | AID 2797, 2010 | 320,000 compounds, 0.25% hits | Fluo-8 calcium fluorescence, agonist mode; 0% DMSO, 100% 3 nM vasopressin | Vasopressin V1a receptor (Homo sapiens), P37288 | activation, % at 3 µM;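 active = activation above the mean activation of all tested compounds plus 3 SD, per screening run, cut at about 20% in these data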;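 also: signal is peak over basal fluorescence ratio across a 100 second FLIPR read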
# TAAR1 nonsel count: nonselective antagonists in TAAR1 counter-screen cells, counter-screen for hTAAR1 antagonist project, cell-based, fluorescence, calcium | shares compounds with TAAR1 antagonist | counterscreen cell line, antagonist mode | inhibition, % at 3 µM | 2,400 compounds, 77% hits; in the data active = inhibition above about 22%;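 also: CHO-Ga16 host cells stimulated with ATP at an EC80 level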
# TAAR1 ant conf: human TAAR1 antagonists, retest of hits, confirmation, cell-based, fluorescence | TAAR1-expressing cells, fluorescence antagonist read-out | shares compounds with TAAR1 antagonist | inhibition, % at 3 µM | 2,400 compounds, 40% hits; in the data active = inhibition above about 49%;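 also: CHO-Ga16 host cells challenged with agonist PEA near its EC80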
# Ga16 nonsel ag: calcium activation in Ga16-expressing cells, counter-screen for TAAR1 antagonist project, cell-based, fluorescence | agonist counterscreen | shares compounds with TAAR1 antagonist | activation, % at 3 µM | 2,400 compounds, 18% hits; in the data active = activation above about 12%
# TAAR1 ag count: TAAR1 activation by candidate antagonists – cell-based, fluorescence, counter-screen for TAAR1 antagonist project; hTAAR1 cell line, agonist mode; shares compounds with TAAR1 antagonist; activation, % at 3 µM; AID 651955, 2012; 2,400 compounds, 2% hits; in the data active = activation above about 37%;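 also: CHO cells stably expressing TAAR1 with calcium dye readout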
# Hits are given with their value; 0 = inactive; - = no result shown. Only some compounds are listed: those with a hit (about 2.3% of all), similar ones and a draw of the others.
SMILES,TAAR1 ag,TAAR1 antagonist,OXTR ag,OXTR potentiate,V1aR counter,TAAR1 nonsel count,TAAR1 ant conf,Ga16 nonsel ag,TAAR1 ag count
Cc1ccccc1C(=O)N1CCN(c2ccc(NC(=O)c3ccc4c(c3)OCCO4)cc2)CC1,0,77,0,0,0,43,56,17,0
CCOc1ccc(NC(=O)COc2ccc(C(=O)NCc3cccnc3)cc2OC)cc1,0,0,0,0,0,-,-,-,-
O=C(OCC(=O)N(Cc1ccccc1)Cc1ccccc1)c1cccc(O)c1,0,63.1,0,0,0,26.4,0,0,0
COc1cccc(OC)c1OCCN1CCC(C(=O)NC(c2ccc3c(c2)OCO3)c2ccccn2)CC1 (centres undefined),0,0,-,-,-,-,-,-,-
CCC(=O)c1ccc(OCC(=O)OCC(=O)Nc2ccc(C)c(S(=O)(=O)N3CCCCC3)c2)cc1,0,66.7,0,0,0,56.1,57.0,16.7,0
Cc1ccc(CNc2nc(NCC3CC3)nc3ccsc23)c(C)c1,0,0,-,-,-,-,-,-,-
O=S(=O)(N[C@H](CO)c1ccccc1)c1ccc(Br)cc1F,0,0,-,-,-,-,-,-,-
Cc1cc(C)c2c(N)c(C(=O)c3cccc(Cl)c3)sc2n1,0,63,0,0,0,23,0,0,0
O=C(Nc1ccc(-c2ccccc2)cc1)c1ccc2c(c1)S(=O)(=O)c1ccccc1C2=O,0,0,0,0,0,-,-,-,-
O=C(N/N=C/c1cccc(Oc2ccc([N+](=O)[O-])cc2[N+](=O)[O-])c1)c1cncc(Br)c1,0,55,0,0,0,51,54,16,0
COc1cc(N=c2c([N+](=O)[O-])nn(-c3ccc4c(c3)OCCO4)n2O)cc(OC)c1,0,0,0,0,0,-,-,-,-
CCC(C(=O)NCCC1=CCCCC1)c1ccccc1 (centres undefined),0,0,0,0,0,-,-,-,-
FC(F)Oc1ccc(-c2csc(=Nc3cccnc3)n2CC2CCCO2)cc1 (centres undefined),0,57,0,0,0,37,0,0,0
CCCCNC(=O)c1nc(C2CCN(S(=O)(=O)c3c(OC)cccc3OC)CC2)oc1-c1ccccc1,0,0,-,-,-,-,-,-,-
COC(=O)c1cc2c(c3c4cc(C)ccc4n(C(=O)c4ccccc4)c13)C(=O)N(Cc1ccccc1)C2,0,67,-,-,-,29,56,0,0
COc1ccc([C@H]2CC(=O)C=C(c3ccc(C(=O)O)cc3)C2)cc1OC,0,0,0,0,0,-,-,-,-
COc1cccc(C(=O)Nc2ccc3c(c2)CCCN3C(=O)c2cccs2)c1OC,0,50.1,0,0,0,24.0,0,0,0
COc1ccc(-c2ccccc2C2=CC(=O)CC(C)(C)C2=O)cc1,0,0,-,-,-,-,-,-,-
COc1ccc2c(c1)[nH]c1c(=O)n(/N=C/C3C(C)C=C(C)CC3C)c(=O)[nH]c12 (centres undefined),0,62,0,0,0,0,0,0,0
COc1ccc(CCNC(=O)c2cc(-c3ccccc3)c(N3CCOCC3)s2)cc1OC,0,66.5,0,0,0,24.9,0,0,0
COc1cc(/C=N/Nc2nc(Nc3ccccc3)nc(-n3nc(C)cc3C)n2)cc(OC)c1OC,0,64,0,0,0,24,0,0,0
CCC(C(=O)OCC(=O)Nc1ccc(SC(F)F)cc1)c1ccccc1 (centres undefined),0,63,-,-,-,39,53,0,0
CC(=O)Nc1cccc(-c2ccnc3c2CC(C(=O)Nc2cccc(N(C)C)c2)O3)c1 (centres undefined),0,0,-,-,-,-,-,-,-
CCCC(=O)Nc1cccc(-c2nc3ccccc3o2)c1,0,0,0,0,0,-,-,-,-
c1ccc(CCc2cn(C[C@H]3CC[C@@H]([C@@H]4CC[C@H](Cn5cc(CCc6ccccc6)nn5)O4)O3)nn2)cc1,0,56.9,0,0,0,31.8,56.5,12.9,0
SMILES,TAAR1 ag,TAAR1 antagonist,OXTR ag,OXTR potentiate,V1aR counter,TAAR1 nonsel count,TAAR1 ant conf,Ga16 nonsel ag,TAAR1 ag count
CC(NC(=O)c1cc2c(=O)n(C)c3ccccc3c2n1C)c1ccc2c(c1)OCCO2 (centres undefined),0,59.0,0,0,0,21.6,0,0,0
COc1cccc(NC(=O)CSC2=NN3CCCC(=O)N=C3S2)c1,0,104,0,0,0,0,0,0,0
CN(CC(=O)Nc1cccc(F)c1)CC(=O)Nc1ccccc1[N+](=O)[O-],0,0,0,0,0,-,-,-,-
CCOc1cc(C(=S)N2CCOCC2)ccc1OS(=O)(=O)c1ccccc1[N+](=O)[O-],0,0,0,0,0,-,-,-,-
O=C(N[C@H](Cc1ccccc1)C(=O)NCc1ccco1)[C@H]1O[C@@H](n2ccc(=O)[nH]c2=O)[C@H](O)[C@@H]1O,0,0,-,-,-,-,-,-,-
FC(F)(F)c1cc(Cl)c2nnc(C(F)(F)Cl)n2c1,0,0,0,0,0,-,-,-,-
CN(C)c1nc(Nc2ccc(Cl)cc2)nc(OCC#N)n1,0,58,0,0,0,0,0,0,0
O=S(=O)(/C=C/c1ccccc1)Nc1ccc(F)cc1,0,0,0,0,0,-,-,-,-
CCOc1ccc(-c2[nH]ncc2Oc2ccccc2OC)c(O)c1,0,0,0,0,0,-,-,-,-
Cc1cccc(-c2noc(-c3ccccc3C(=O)NCc3ccco3)n2)c1,0,52,0,0,0,26,0,0,0
CCCOc1ccc(CCc2n[nH]c(=S)n2-c2ccccc2)cc1,0,0,0,0,0,-,-,-,-
O=C(Cc1c[nH]c2ccccc12)Nc1ccc(Nc2cccnc2)c(-c2cccc(Cl)c2)c1,0,72,-,-,-,29,0,0,0
O=C(Nc1cccc(C(F)(F)F)c1)Nc1ccc2[nH]c(=O)[nH]c2c1,0,0,0,0,0,-,-,-,-
CCN(CC(=O)Nc1ccc(NC(C)=O)cc1)C(=O)c1ccc(N(C)S(=O)(=O)c2ccc(C)cc2)cc1,0,101.3,-,-,-,0,0,0,0
COC(=O)[C@]12C[C@H](CC(=O)NCc3cccs3)C(=O)N(Cc3ccccc3)C1=C[C@H](C1CCCC1)O[C@@H]2C,0,0,-,-,-,-,-,-,-
COc1ccc(C(=O)/C=C/c2ccc(OCc3ccccc3)cc2)cc1CSCC(=O)O,0,62.2,-,-,-,37.7,53.6,0,0
NNC(=O)CNC(c1ccccc1)c1cc(Br)ccc1NC(=O)c1cccc(Cl)c1 (centres undefined),0,0,0,0,0,-,-,-,-
